The source made the active and inactive calls. No cut-off for these calls is given here.
Assays:
[1] = tested on: HT-1080; assay: Induction of autophagy in human HT1080 cells assessed as conversion from LC31to LC32 at 10 uM by Western blotting analysis; assay type: functional, cell-based; conditions: TDE = time-dependent effect
Procedure, shortened: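 HT1080 cells exposed to 10 μM for 6, 12, 18 and 24 h, then lysed in Hepes pH 7.4/Triton buffer at 4 °C for 60 min. Equal protein run on 12% SDS-PAGE, blotted to nitrocellulose, probed for beclin 1 and LC3, ECL detection. Densities taken relative to β-actin, n = 3.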

[2] = tested on: HT-1080; assay: Induction of apoptosis in human HT1080 cells assessed as change in BAX expression at 10 uM after 6 to 24 hrs by Western blotting analysis; assay type: functional, cell-based
Procedure, shortened: (§1)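 HT1080 cells treated with 10 μM for 6, 12, 18 and 24 h. Adherent and floating cells lysed 60 min at 4 °C in Hepes pH 7.4/1% Triton X-100 buffer with phosphatase and protease inhibitors. Equal protein run on 12% SDS-PAGE, transferred to nitrocellulose, probed with specific antibodies, HRP/ECL detection. Band density normalized to β-actin; n = 3.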

[3] = tested on: A549; assay: Cytotoxicity against human A549 cells assessed as growth inhibition after 24 hrs by MTT assay; assay type: functional, cell-based
Procedure, shortened: (§2)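 Seeded 0.8 × 10^4 cells/well, cultured 24 h, then exposed to 0, 10, 20, 40 or 80 μM for 24 h (DMSO <0.05%) in RPMI 1640 or MEM with 10% FBS. Adherent lines rinsed with PBS, given MTT 2 h at 37 °C. Suspension lines (U937, HL60) given MTT 2 h, then centrifuged. Formazan dissolved in DMSO, A492 read. Inhibition % = (control − sample)/(control − blank) × 100.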

[4] = tested on: HT-1080; assay: Induction of autophagy in human HT1080 cells assessed as upregulation of beclin 1 at 10 uM pretreated with 3MA for 1 hr prior to compound addition measured after 24 hrs by Western blotting analysis; assay type: functional, cell-based
Procedure, shortened: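 HT1080 cells pretreated 1 h with 1 mM 3MA or 1 nM rapamycin, then 10 μM added for 24 h. Adherent and floating cells lysed in Hepes pH 7.4/Triton buffer. Equal protein on 12% SDS-PAGE and nitrocellulose, probed for beclin 1 and LC3, ECL detection. Normalized to β-actin, n = 3.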

[5] = tested on: U-937; assay: Cytotoxicity against human U937 cells assessed as growth inhibition after 24 hrs by MTT assay; assay type: functional, cell-based; procedure, shortened: as §2
[6] = tested on: A375-S2; assay: Cytotoxicity against human A375-S2 cells assessed as growth inhibition after 24 hrs by MTT assay; assay type: functional, cell-based; procedure, shortened: as §2
[7] = tested on: HT-1080; assay: Induction of apoptosis in human HT1080 cells expressing beclin 1 siRNA assessed as increase in apoptotic ratio at 10 uM after 24 hrs by propidium iodide staining-based FACS flow cytometric analysis relative to control; assay type: functional, cell-based
Procedure, shortened: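 HT1080 cells transfected with beclin 1 or nonspecific siRNA (7 h at 37 °C, then 24 h in growth medium), then exposed to 10 μM for 24 h. Cells fixed in 70% ethanol at 4 °C for 18 h, washed, stained with PI 50 μg/mL plus RNase A 1 mg/mL. Apoptotic (sub-G1) fraction read by flow cytometry.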

[8] = tested on: HT-1080; assay: Induction of apoptosis in human HT1080 cells assessed as appearance of granular apoptotic bodies at 10 uM after 24 hrs by acridine orange staining-based fluorescence microscopic analysis; assay type: functional, cell-based
Procedure, shortened: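 HT1080 cells, 2 × 10^4/well, cultured 24 h, then exposed to 10 μM for 24 h. Stained with acridine orange 20 μg/mL for 15 min in the dark and examined by fluorescence microscopy at 200×.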

[9] = tested on: HT-1080; assay: Cytotoxicity against human HT1080 cells assessed as growth inhibition after 12 to 72 hrs by MTT assay; assay type: functional, cell-based
[10] = tested on: HT-1080; assay: Induction of apoptosis in human HT1080 cells assessed as increase in procaspase-3 cleavage at 10 uM pretreated with rapamycin for 1 hr prior to compound addition measured after 24 hrs by Western blotting analysis; assay type: functional, cell-based
Procedure, shortened: (§3)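 HT1080 cells pretreated 1 h with 1 mM 3MA or 1 nM rapamycin, then co-incubated with 10 μM for 24 h. Adherent and floating cells lysed in Hepes pH 7.4/Triton buffer. 12% SDS-PAGE, nitrocellulose, antibodies against Fas, FADD, caspase-8, caspase-3, PARP and ICAD, ECL detection. Densities normalized to β-actin; n = 3.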

[11] = tested on: HT-1080; assay: Cytotoxicity against human HT1080 cells assessed as growth inhibition after 24 hrs by MTT assay; assay type: functional, cell-based; conditions: HT-1080, 24 h
[12] = tested on: HT-1080; assay: Induction of apoptosis in human HT1080 cells assessed as downregulation of ICAD at 10 uM pretreated with 3MA for 1 hr prior to compound addition measured after 24 hrs by Western blotting analysis; assay type: functional, cell-based; procedure, shortened: as §3
[13] = tested on: HeLa; assay: Cytotoxicity against human HeLa cells assessed as growth inhibition after 24 hrs by MTT assay; assay type: functional, cell-based; procedure, shortened: as §2
[14] = tested on: HT-1080; assay: Cytotoxicity against human HT1080 cells assessed as growth inhibition at 10 uM pretreated with z-IETD-FMK for 1 hr prior to compound addition measured after 24 hrs by MTT assay; assay type: functional, cell-based
Procedure, shortened: (§4)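 HT1080 seeded 0.8 × 10^4 cells/well. MTT 2 h at 37 °C, formazan in DMSO, A492 read. Inhibition % calculated against untreated and blank wells.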

[15] = tested on: HT-1080; assay: Cytotoxicity against human HT1080 cells assessed as growth inhibition at 10 uM pretreated with rapamycin for 1 hr prior to compound addition measured after 24 hrs by MTT assay.; assay type: functional, cell-based; procedure, shortened: as §4
[16] = tested on: HT-1080; assay: Induction of apoptosis in human HT1080 cells assessed as PARP cleavage at 10 uM after 6 to 24 hrs by Western blotting analysis; assay type: functional, cell-based; procedure, shortened: as §1
[17] = tested on: HT-1080; assay: Induction of apoptosis in human HT1080 cells expressing beclin 1 siRNA assessed as increase in PARP cleavage at 10 uM after 24 hrs by Western blotting relative to control; assay type: functional, cell-based
Procedure, shortened: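 Beclin 1 or nonspecific siRNA transfected into HT1080 cells (5 × 10^5 seeded a day earlier; transfection mixture for 7 h at 37 °C, then normal medium, 24 h before harvest). Cells then got 10 μM for 24 h. Adherent plus floating cells lysed in Hepes pH 7.4/Triton buffer at 4 °C for 60 min. Equal protein on 12% SDS-PAGE, nitrocellulose, ECL. Bands normalized to β-actin, n = 3.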

[18] = tested on: HepG2; assay: Cytotoxicity against human HepG2 cells assessed as growth inhibition after 24 hrs by MTT assay; assay type: functional, cell-based; procedure, shortened: as §2
[19] = tested on: PBMC; assay: Cytotoxicity against human PBMC at 10 to 20 uM after 24 to 48 hrs by MTT assay; assay type: cell-based
Procedure, shortened: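 PBMC from fresh blood of three healthy male donors. Blood diluted 1:3 in PBS, layered on Ficoll-Hypaque (1.077 g/mL), spun 900g 30 min. Band washed 400g 10 min, cells resuspended in complete RPMI-1640 in 96-well plates. Treated with 0, 10, 20, 40 or 80 μM for 24 and 48 h, then MTT. Means ± SD of three independent experiments.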

[20] = tested on: HT-1080; assay: Induction of apoptosis in human HT1080 cells assessed as upregulation of FAS protein expression at 10 uM pretreated with 3MA for 1 hr prior to compound addition measured after 24 hrs by Western blotting analysis; assay type: functional, cell-based; procedure, shortened: as §3
[21] = tested on: HT-1080; assay: Induction of apoptosis in human HT1080 cells assessed as upregulation of FADD protein expression at 10 uM pretreated with 3MA for 1 hr prior to compound addition measured after 24 hrs by Western blotting analysis; assay type: functional, cell-based; procedure, shortened: as §3

SMILES: C=C1C(=O)O[C@@H]2C[C@@]1(C)[C@@H]1C(=O)[C@]3(O)O[C@]14[C@@]2(C)OC(=O)[C@@]4(O)CC[C@H]1[C@H]3[C@H](O)C=C2CC=CC(=O)[C@@]21C [PHYSALIN A]
- Activity [1]: tde
- Activity [2]: inactive
- growth inhibition (GI) [3]: Dose-dependent effect
- Activity [4]: inactive
- growth inhibition (GI) [5]: Dose-dependent effect
- growth inhibition (GI) [6]: Dose-dependent effect
- Activity [7]: Active
- Activity [8]: Active
- growth inhibition (GI) [9]: Dose-dependent effect
- Activity [10]: inactive
- IC50 [11]: 10.7 µM
- Activity [12]: Active
- growth inhibition (GI) [13]: Dose-dependent effect
- growth inhibition (GI) [14]: Active
- growth inhibition (GI) [15]: inactive
- Activity [16]: Active
- Activity [17]: Active
- growth inhibition (GI) [18]: Dose-dependent effect
- Activity [19]: Non-toxic
- Activity [20]: Active
- Activity [21]: Active
